Laboratory results as given in ChEMBL document CHEMBL4364271, “Unveiling the Importance of Amide Protons in CSP:ComD Interactions in Streptococcus pneumoniae” (ACS Med Chem Lett, 2019).
Calls of active or inactive are those of the source. No cut-off for these calls is given here. Non-standard residues stand in square brackets, D forms with d. Residues, ends and D or L forms follow the SMILES beside them. NMeR = CN[C@@H](CCCNC(=N)N)C(=O)O; NMeF = CN[C@@H](Cc1ccccc1)C(=O)O; NMeI = CC[C@H](C)[C@H](NC)C(=O)O; NMeQ = CN[C@@H](CCC(N)=O)C(=O)O; NMeD = CN[C@@H](CC(=O)O)C(=O)O; NMeL = CN[C@@H](CC(C)C)C(=O)O; NMeS = CN[C@@H](CO)C(=O)O

Legend:
[1] = Metabolic stability in aqueous ammonium carbonate solution assessed as trypsin/chymotrypsin (unknown origin)-mediated drug degradation by measuring half life at 0.05 ug/ml incubated in shaking conditions in presence of trypsin/chymotrpsin and measured for 48 hrs by RP-HPLC analysis; type: ADME; conditions: human
[2] = Antagonist activity at ComD1 receptor in Streptococcus pneumoniae D39 harboring pcomX/lacZ reporter gene assessed as inhibiton of CSP1-stimulated maximum signal preincubated for 30 mins followed by 50 nM CSP1 addition by ONPG based beta-galactosidase assay
Procedure, shortened: (§1)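 Comx-lacZ β-gal reporter inhibition in D39 (ComD1, CSP1 50 nM) or TIGR4 (ComD2, CSP2 250 nM). Peptides tested over a range of concentrations against the stimulating CSP. Miller units normalized to CSP alone. IC50 given with 95% confidence interval.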

[3] = Metabolic stability in human plasma at 0.33 mM measured for 3 hrs by RP-HPLC analysis; type: ADME, cell-free; conditions: 330 µM
[4] = Antagonist activity at ComD2 receptor in Streptococcus pneumoniae TIGR4 harboring pcomX/lacZ reporter gene assessed as inhibition of CSP2-stimulated maximum signal preincubated for 30 mins followed by 250 nM native CSP2 addition by ONPG based beta-galactosidase assay; procedure, shortened: as §1
[5] = tested on: Streptococcus pneumoniae D39; experiment: Agonist activity at ComD1 receptor in Streptococcus pneumoniae D39 harboring pcomX/lacZ reporter gene at 10 uM incubated for 30 mins by ONPG based beta-galactosidase assay relative to native CSP1
Procedure, shortened: (§2)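 Single-dose screen of synthetic peptide at 10 μM in wild-type reporter strains (D39 for ComD1, TIGR4 for ComD2) producing their own CSP and carrying lacZ under the comX promoter. β-gal activity in Miller units normalized to native CSP (CSP1 or CSP2, 100%); DMSO 0%. Triplicates over three separate trials.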

[6] = tested on: Streptococcus pneumoniae TIGR4; experiment: Agonist activity at ComD2 receptor in Streptococcus pneumoniae TIGR4 harboring pcomX/lacZ reporter gene at 10 uM incubated for 30 mins by ONPG based beta-galactosidase assay relative to native CSP2; procedure, shortened: as §2
[7] = tested on: Streptococcus pneumoniae D39; experiment: Antagonist activity at ComD1 receptor in Streptococcus pneumoniae D39 harboring pcomX/lacZ reporter gene assessed as inhibiton of CSP1-stimulated maximum signal at 10 uM preincubated for 30 mins followed by 50 nM CSP1 addition by ONPG based beta-galactosidase assay relative to native CSP1
Procedure, shortened: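 Inhibition screen: peptides at 10 μM against CSP1 50 nM (D39, ComD1) or CSP2 250 nM (TIGR4, ComD2), in comX-lacZ reporter strains. β-gal Miller units normalized to CSP alone (100%) and DMSO (0%). Triplicates over three separate trials.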

[8] = Agonist activity at ComD2 receptor in Streptococcus pneumoniae TIGR4 harboring pcomX/lacZ reporter gene incubated for 30 mins by ONPG based beta-galactosidase assay
Procedure, shortened: (§3)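 Dose-response in wild-type lacZ reporter strains (comX promoter; D39 for ComD1, TIGR4 for ComD2) producing native CSP. Peptides tested over a range of concentrations. β-gal read-out (Miller units) normalized to native CSP. EC50 reported with 95% confidence interval.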

[9] = Solubility of the compound in ammonium carbonate solution at pH 8; type: physicochemical; conditions: buffer
[10] = Agonist activity at ComD1 receptor in Streptococcus pneumoniae D39 harboring pcomX/lacZ reporter gene incubated for 30 mins by ONPG based beta-galactosidase assay; procedure, shortened: as §3
[11] = Metabolic stability in human plasma assessed as half-life at 0.33 mM measured for 3 hrs by RP-HPLC analysis; type: ADME, cell-free

Row | Compound | half-life at 0.05 ug/ml [1] [h] | Activity [5] | Activity [6] | EC50 [8] [nM] | EC50 [10] [nM] | also measured
1 | CC[C@H](C)[C@H](NC(=O)[C@H](Cc1ccccc1)NC(=O)[C@H](CC(=O)O)NC(=O)[C@H](CCCNC(=N)N)NC(=O)[C@H](Cc1ccccc1)NC(=O)[C@H](Cc1ccccc1)NC(=O)[C@H](CCCCN)NC(=O)[C@H](CO)NC(=O)[C@H](CC(C)C)NC(=O)[C@H](CCCNC(=N)N)NC(=O)[C@H](CCSC)NC(=O)[C@H](C)N)C(=O)N[C@@H](CC(C)C)C(=O)N(C)[C@@H](CCC(N)=O)C(=O)N[C@@H](CCCNC(=N)N)C(=O)N[C@@H](CCCCN)C(=O)N[C@@H](CCCCN)C(=O)O | 6 |  |  |  |  | IC50 [2]: 370 nM; Stability [3]: Stable
2 | CC[C@H](C)[C@H](NC(=O)[C@H](Cc1ccccc1)NC(=O)[C@H](CC(=O)O)NC(=O)[C@H](CCCNC(=N)N)NC(=O)[C@H](Cc1ccccc1)NC(=O)[C@H](Cc1ccccc1)NC(=O)[C@H](CCCCN)N(C)C(=O)[C@H](CO)NC(=O)[C@H](CC(C)C)NC(=O)[C@H](CCCNC(=N)N)NC(=O)[C@H](CCSC)NC(=O)[C@H](C)N)C(=O)N[C@@H](CC(C)C)C(=O)N[C@@H](CCC(N)=O)C(=O)N[C@@H](CCCNC(=N)N)C(=O)N[C@@H](CCCCN)C(=O)N[C@@H](CCCCN)C(=O)O | 2 |  |  |  |  | IC50 [2]: 48 nM; Stability [3]: Unstable
3 | CC[C@H](C)[C@H](NC(=O)[C@H](Cc1ccccc1)NC(=O)[C@H](CC(=O)O)NC(=O)[C@H](CCCNC(=N)N)NC(=O)[C@H](Cc1ccccc1)NC(=O)[C@H](Cc1ccccc1)NC(=O)[C@H](CCCCN)N(C)C(=O)[C@H](CO)NC(=O)[C@H](CC(C)C)NC(=O)[C@H](CCCNC(=N)N)NC(=O)[C@H](CCSC)NC(=O)[C@H](C)N)C(=O)N[C@@H](CC(C)C)C(=O)N(C)[C@@H](CCC(N)=O)C(=O)N[C@@H](CCCNC(=N)N)C(=O)N[C@@H](CCCCN)C(=O)N[C@@H](CCCCN)C(=O)O | 6 |  |  |  |  | IC50 [2]: 360 nM; Stability [3]: Unstable
4 | CC[C@H](C)[C@H](NC(=O)[C@H](CCCNC(=N)N)NC(=O)[C@H](CCSC)NC(=O)[C@H](C)N)C(=O)N[C@@H](CO)C(=O)N[C@@H](CCCNC(=N)N)C(=O)N[C@H](C(=O)N[C@H](C(=O)N[C@@H](CC(C)C)C(=O)N[C@H](CC(=O)O)C(=O)N[C@@H](Cc1ccccc1)C(=O)N[C@@H](CC(C)C)C(=O)N(C)[C@@H](Cc1ccccc1)C(=O)N[C@@H](CC(C)C)C(=O)N[C@@H](CCCNC(=N)N)C(=O)N[C@@H](CCCCN)C(=O)N[C@@H](CCCCN)C(=O)O)[C@@H](C)CC)[C@@H](C)CC | 4 |  |  |  |  | IC50 [4]: 64 nM; IC50 [2]: > 1000 nM; Stability [3]: Unstable
5 | CC[C@H](C)[C@H](NC(=O)[C@H](CCCNC(=N)N)NC(=O)[C@H](CO)N(C)C(=O)[C@@H](NC(=O)[C@H](CCCNC(=N)N)NC(=O)[C@H](CCSC)NC(=O)[C@@H](N)CCC(=O)O)[C@@H](C)CC)C(=O)N[C@H](C(=O)N[C@@H](CC(C)C)C(=O)N[C@@H](CC(=O)O)C(=O)N[C@@H](Cc1ccccc1)C(=O)N[C@@H](CC(C)C)C(=O)N[C@@H](Cc1ccccc1)C(=O)O)[C@@H](C)CC (H-EMRI[NMeS]RIILDFLF-OH) |  | inactive | > 75% | 550 |  | inhibition [7]: inactive; solubility [9]: Insoluble
6 | CC[C@H](C)[C@H](NC(=O)[C@H](Cc1ccccc1)NC(=O)[C@H](CC(=O)O)NC(=O)[C@H](CCCNC(=N)N)NC(=O)[C@H](Cc1ccccc1)NC(=O)[C@H](Cc1ccccc1)NC(=O)[C@H](CCCCN)NC(=O)[C@H](CO)NC(=O)[C@H](CC(C)C)NC(=O)[C@H](CCCNC(=N)N)NC(=O)[C@H](CCSC)NC(=O)[C@@H](N)CCC(=O)O)C(=O)N[C@@H](CC(C)C)C(=O)N[C@@H](CCC(N)=O)C(=O)N(C)[C@@H](CCCNC(=N)N)C(=O)O (H-EMRLSKFFRDFILQ[NMeR]-OH) |  | > 75% | > 75% | > 1000 | 130 | 
7 | CC[C@H](C)[C@H](NC(=O)[C@H](Cc1ccccc1)NC(=O)[C@H](CC(=O)O)NC(=O)[C@H](CCCNC(=N)N)NC(=O)[C@H](Cc1ccccc1)NC(=O)[C@H](Cc1ccccc1)NC(=O)[C@H](CCCCN)NC(=O)[C@H](CO)NC(=O)[C@H](CC(C)C)NC(=O)[C@H](CCCNC(=N)N)NC(=O)[C@H](CCSC)NC(=O)[C@@H](N)CCC(=O)O)C(=O)N[C@@H](CC(C)C)C(=O)N(C)[C@@H](CCC(N)=O)C(=O)N[C@@H](CCCNC(=N)N)C(=O)O (H-EMRLSKFFRDFIL[NMeQ]R-OH) | 6 | > 75% | inactive |  | 68 | half-life at 330 µM [11]: 2 h
8 | CC[C@H](C)[C@H](NC(=O)[C@H](Cc1ccccc1)NC(=O)[C@H](CC(=O)O)NC(=O)[C@H](CCCNC(=N)N)NC(=O)[C@H](Cc1ccccc1)NC(=O)[C@H](Cc1ccccc1)NC(=O)[C@H](CCCCN)NC(=O)[C@H](CO)NC(=O)[C@H](CC(C)C)NC(=O)[C@H](CCCNC(=N)N)NC(=O)[C@H](CCSC)NC(=O)[C@@H](N)CCC(=O)O)C(=O)N(C)[C@@H](CC(C)C)C(=O)N[C@@H](CCC(N)=O)C(=O)N[C@@H](CCCNC(=N)N)C(=O)O (H-EMRLSKFFRDFI[NMeL]QR-OH) |  | inactive | inactive |  | > 1000 | 
9 | CC[C@H](C)[C@H](NC(=O)[C@H](Cc1ccccc1)NC(=O)[C@H](CC(=O)O)N(C)C(=O)[C@H](CCCNC(=N)N)NC(=O)[C@H](Cc1ccccc1)NC(=O)[C@H](Cc1ccccc1)NC(=O)[C@H](CCCCN)NC(=O)[C@H](CO)NC(=O)[C@H](CC(C)C)NC(=O)[C@H](CCCNC(=N)N)NC(=O)[C@H](CCSC)NC(=O)[C@@H](N)CCC(=O)O)C(=O)N[C@@H](CC(C)C)C(=O)N[C@@H](CCC(N)=O)C(=O)N[C@@H](CCCNC(=N)N)C(=O)O (H-EMRLSKFFR[NMeD]FILQR-OH) |  | inactive | > 75% | > 1000 | > 1000 | 
10 | CC[C@H](C)[C@H](NC(=O)[C@H](Cc1ccccc1)NC(=O)[C@H](CC(=O)O)NC(=O)[C@H](CCCNC(=N)N)NC(=O)[C@H](Cc1ccccc1)N(C)C(=O)[C@H](Cc1ccccc1)NC(=O)[C@H](CCCCN)NC(=O)[C@H](CO)NC(=O)[C@H](CC(C)C)NC(=O)[C@H](CCCNC(=N)N)NC(=O)[C@H](CCSC)NC(=O)[C@@H](N)CCC(=O)O)C(=O)N[C@@H](CC(C)C)C(=O)N[C@@H](CCC(N)=O)C(=O)N[C@@H](CCCNC(=N)N)C(=O)O (H-EMRLSKF[NMeF]RDFILQR-OH) |  | > 75% | inactive |  | > 1000 | 
11 | CC[C@H](C)[C@H](NC(=O)[C@H](Cc1ccccc1)NC(=O)[C@H](CC(=O)O)NC(=O)[C@H](CCCNC(=N)N)NC(=O)[C@H](Cc1ccccc1)NC(=O)[C@H](Cc1ccccc1)NC(=O)[C@H](CCCCN)NC(=O)[C@H](CO)N(C)C(=O)[C@H](CC(C)C)NC(=O)[C@H](CCCNC(=N)N)NC(=O)[C@H](CCSC)NC(=O)[C@@H](N)CCC(=O)O)C(=O)N[C@@H](CC(C)C)C(=O)N[C@@H](CCC(N)=O)C(=O)N[C@@H](CCCNC(=N)N)C(=O)O (H-EMRL[NMeS]KFFRDFILQR-OH) |  | > 75% | > 75% | > 1000 | 280 | 
12 | CC[C@H](C)[C@H](NC(=O)[C@H](CCCNC(=N)N)NC(=O)[C@H](CO)NC(=O)[C@H]([C@@H](C)CC)N(C)C(=O)[C@H](CCCNC(=N)N)NC(=O)[C@H](CCSC)NC(=O)[C@@H](N)CCC(=O)O)C(=O)N[C@H](C(=O)N[C@@H](CC(C)C)C(=O)N[C@@H](CC(=O)O)C(=O)N[C@@H](Cc1ccccc1)C(=O)N[C@@H](CC(C)C)C(=O)N[C@@H](Cc1ccccc1)C(=O)O)[C@@H](C)CC (H-EMR[NMeI]SRIILDFLF-OH) |  | inactive | > 75% | > 1000 |  | inhibition [7]: inactive; solubility [9]: Insoluble
13 | CC[C@H](C)[C@H](NC(=O)[C@H](Cc1ccccc1)NC(=O)[C@H](CC(=O)O)NC(=O)[C@H](CCCNC(=N)N)NC(=O)[C@H](Cc1ccccc1)NC(=O)[C@H](Cc1ccccc1)NC(=O)[C@H](CCCCN)NC(=O)[C@H](CO)NC(=O)[C@H](CC(C)C)N(C)C(=O)[C@H](CCCNC(=N)N)NC(=O)[C@H](CCSC)NC(=O)[C@@H](N)CCC(=O)O)C(=O)N[C@@H](CC(C)C)C(=O)N[C@@H](CCC(N)=O)C(=O)N[C@@H](CCCNC(=N)N)C(=O)O (H-EMR[NMeL]SKFFRDFILQR-OH) |  | > 75% | inactive |  | 280 | 
14 | H-EMRLSKFFRDFILQR-OH | 4 |  |  | > 1000 | 8.1 | 
